# From PMC3983950 (Journal of medicinal chemistry, 2012)
# Read-outs that look alike come from different tables or passages of the source.
# What was measured:
# ABCG2 = target: T1, ABCG2 (Homo sapiens, UniProt Q9UNQ0); format: cell-based; conditions: for class: ranked by apparent affinity and maximal extent of inhibition; for ABCG2 inhibition (in words): at 2 and 10 µM
# T1 sequence (Q9UNQ0 1-655): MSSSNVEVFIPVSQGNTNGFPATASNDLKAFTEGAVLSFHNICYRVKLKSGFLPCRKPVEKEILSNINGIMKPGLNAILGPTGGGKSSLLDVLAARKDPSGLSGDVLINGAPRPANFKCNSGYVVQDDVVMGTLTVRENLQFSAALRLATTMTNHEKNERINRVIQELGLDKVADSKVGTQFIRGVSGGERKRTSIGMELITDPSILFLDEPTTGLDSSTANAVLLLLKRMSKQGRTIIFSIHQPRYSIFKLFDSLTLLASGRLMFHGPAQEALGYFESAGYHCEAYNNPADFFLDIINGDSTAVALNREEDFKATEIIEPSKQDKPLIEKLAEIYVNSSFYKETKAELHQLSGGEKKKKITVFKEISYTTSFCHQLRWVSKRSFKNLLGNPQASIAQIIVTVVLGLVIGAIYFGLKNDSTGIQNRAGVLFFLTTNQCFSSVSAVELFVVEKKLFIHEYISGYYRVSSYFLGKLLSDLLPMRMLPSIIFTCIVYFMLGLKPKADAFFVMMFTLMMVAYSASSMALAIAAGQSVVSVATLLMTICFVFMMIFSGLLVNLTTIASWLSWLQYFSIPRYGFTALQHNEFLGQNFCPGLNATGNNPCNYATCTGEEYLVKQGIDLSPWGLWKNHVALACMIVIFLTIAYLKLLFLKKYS
# [1] = test system: HEK293-ABCG2 and HEK293-pcDNA3.1 cells; assay: Cytotoxicity, MTT colorimetric assay, 72 h; format: cell-based, human; conditions: for IG50 (cytotoxicity, µM): concentration producing 50% inhibition of cell growth, MTT, 72 h
# Method in brief: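 HEK293-ABCG2 and empty-vector HEK293-pcDNA3.1 cells (DMEM high glucose, 10% FBS, 0.75 mg/mL G418) seeded at 1 × 10^4 cells/well, attached 24 h at 37 °C, 5% CO2. Exposed 72 h to various concentrations of test compound (DMSO stock diluted in medium). MTT (5 mg/mL solution) added for 4 h, formazan dissolved in DMSO, A570 read. Triplicates; viability relative to 0.1% DMSO control (100%).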
class (ABCG2; Table 1),SMILES,further results
3,COc1cccc(OC)c1C(=O)/C=C/c1ccccc1 [Compound 1],
3,CCOc1cccc(OCC)c1C(=O)/C=C/c1c(OC)cc(OC)cc1OC [Compound 9],
3,COc1cc(OC)c(C(=O)/C=C/c2c(OC)cccc2OC)c(OC)c1 [Compound 15],"ABCG2 inhibition (in words) (ABCG2): especially low, if any, inhibition"
,COc1cc(OC)c(C(=O)/C=C/c2cn(C)c3ccccc23)c(OC)c1 [Compound 42],"class (ABCG2; Table 2): 3; ABCG2 inhibition (in words) (ABCG2): especially low, if any, inhibition"
3,COc1cc(/C=C/C(=O)c2c(OC)cccc2OC)cc(OC)c1OC [Compound 8],ABCG2 inhibition (in words) (ABCG2): low inhibition
,COc1cc(OC)c(/C=C/C(=O)c2cn(C)c3ccc(OC)cc23)c(OC)c1 [Compound 39],"fold lower IG50 than compounds 27 and 38 [1]: 50 fold; IG50 (cytotoxicity, µM) [1]: 1.0 ± 0.1 µM; class (ABCG2; Table 2): 1 (Class 1 included high-affinity inhibitors (IC50 < 1 µM) producing a complete inhibition at both 2 and 10 µM)"
3,COc1cc(O)c(C(=O)/C=C/c2ccccc2OC)c(OC)c1 [Compound 30],
3,COc1cccc(OC)c1/C=C/C(=O)c1ccccc1 [Compound 17],"ABCG2 inhibition (in words) (ABCG2): especially low, if any, inhibition"
3,COc1cc(OC)c(/C=C/C(=O)c2c(O)cc(OC)cc2OC)c(OC)c1 [Compound 32],
,COc1cc(OC)c(/C=C/C(=O)c2cn(C)c3ccccc23)c(OC)c1 [Compound 37],"IG50 (cytotoxicity, µM) [1]: 4.0 ± 0.2 µM; class (ABCG2; Table 2): 1 (Class 1 included high-affinity inhibitors (IC50 < 1 µM) producing a complete inhibition at both 2 and 10 µM)"
3,COc1cc(OC)c(/C=C/C(=O)c2c(OC)cccc2OC)c(OC)c1 [Compound 5],
3,COc1cc(OC)c(OC)cc1/C=C/C(=O)c1c(OC)cccc1OC [Compound 7],
3,COc1cccc(OC)c1/C=C/C(=O)c1c(OC)cccc1OC [Compound 4],
3,COc1cccc(/C=C/C(=O)c2c(OC)cccc2OC)c1 [Compound 3],
3,COc1cc(OC)c(/C=C/C(=O)c2c(OC)cc(OC)cc2OC)c(OC)c1 [Compound 13],
,COc1cc(/C=C/C(=O)c2cn(C)c3ccccc23)cc(OC)c1OC [Compound 36],class (ABCG2; Table 2): 3
3,COc1cc(O)c(C(=O)/C=C/c2ccc(OC)c(OC)c2OC)c(OC)c1 [Compound 34],
3,CCOc1cccc(OCC)c1C(=O)/C=C/c1ccc(OC)cc1OC [Compound 11],
3,CCOc1cccc(OCC)c1C(=O)/C=C/c1c(OC)cccc1OC [Compound 10],"ABCG2 inhibition (in words) (ABCG2): especially low, if any, inhibition"
3,COc1ccc(/C=C/C(=O)c2c(OC)cccc2OC)c(OC)c1OC [Compound 6],ABCG2 inhibition (in words) (ABCG2): no inhibition at all
,COc1cccc(OC)c1C(=O)/C=C/c1cn(C)c2ccccc12 [Compound 43],"class (ABCG2; Table 2): 3; ABCG2 inhibition (in words) (ABCG2): especially low, if any, inhibition"
3,COc1ccc(/C=C/C(=O)c2c(OC)cc(OC)cc2OC)c(OC)c1 [Compound 14],
,"Cn1cc(/C=C/C(=O)c2cn(C)c3ccccc23)c2ccccc21 [Compound 44, 1,3-diindolylpropenone]",class (ABCG2; Table 2): 3
,COc1cccc(OC)c1/C=C/C(=O)c1cn(C)c2ccccc12 [Compound 38],class (ABCG2; Table 2): 1 (Class 1 included high-affinity inhibitors (IC50 < 1 µM) producing a complete inhibition at both 2 and 10 µM)
3,COc1ccccc1/C=C/C(=O)c1c(OC)cccc1OC [Compound 2],
,COc1ccc(/C=C/C(=O)c2cn(C)c3ccccc23)c(OC)c1 [Compound 35],class (ABCG2; Table 2): 3
,COc1ccc(C(=O)/C=C/c2cn(C)c3ccccc23)c(OC)c1 [Compound 40],class (ABCG2; Table 2): 3

SMILES,class (ABCG2; Table 1),further results
COc1ccc(/C=C/C(=O)c2ccc(OC)cc2OC)c(OC)c1 [Compound 12],2 (Class 2 comprised high-affinity inhibitors producing an incomplete maximal inhibition (limited to 50–75%)),
COc1cc(/C=C/C(=O)c2ccc(OC)cc2O)cc(OC)c1 [Compound 18],2 (Class 2 comprised high-affinity inhibitors producing an incomplete maximal inhibition (limited to 50–75%)),
COc1ccc(C(=O)/C=C/c2cc(OC)ccc2OC)c(O)c1 [Compound 23],2 (Class 2 comprised high-affinity inhibitors producing an incomplete maximal inhibition (limited to 50–75%)),
COc1ccc(C(=O)/C=C/c2ccc(OC)cc2OC)c(O)c1 [Compound 26],2 (Class 2 comprised high-affinity inhibitors producing an incomplete maximal inhibition (limited to 50–75%)),
COc1cc(O)c(C(=O)/C=C/c2cc(OC)c(OC)c(OC)c2)c(OC)c1 [Compound 33],2 (Class 2 comprised high-affinity inhibitors producing an incomplete maximal inhibition (limited to 50–75%)),
COc1ccc(C(=O)/C=C/c2c(OC)cccc2OC)c(O)c1 [Compound 25],2 (Class 2 comprised high-affinity inhibitors producing an incomplete maximal inhibition (limited to 50–75%)),
COc1cccc(/C=C/C(=O)c2c(O)cc(OC)cc2OC)c1 [Compound 31],1 (Class 1 included high-affinity inhibitors (IC50 < 1 µM) producing a complete inhibition at both 2 and 10 µM),"IG50 (cytotoxicity, µM) [1]: 10.0 ± 2.1 µM"
COc1ccc(C(=O)/C=C/c2ccc(OC)c(OC)c2)c(O)c1 [Compound 20],2 (Class 2 comprised high-affinity inhibitors producing an incomplete maximal inhibition (limited to 50–75%)),
COc1cc(O)c(C(=O)/C=C/c2c(OC)cccc2OC)c(OC)c1 [Compound 27],1 (Class 1 included high-affinity inhibitors (IC50 < 1 µM) producing a complete inhibition at both 2 and 10 µM),
CCOc1cc(OCC)c(/C=C/C(=O)c2c(OCC)cc(OCC)cc2OCC)c(OCC)c1 [Compound 16],2 (Class 2 comprised high-affinity inhibitors producing an incomplete maximal inhibition (limited to 50–75%)),
COc1cc(/C=C/C(=O)c2c(O)cc(OC)cc2OC)cc(OC)c1 [Compound 28],1 (Class 1 included high-affinity inhibitors (IC50 < 1 µM) producing a complete inhibition at both 2 and 10 µM),"IG50 (cytotoxicity, µM) [1]: 6.0 ± 0.4 µM"
COc1cc(O)c(C(=O)/C=C/c2ccccc2)c(OC)c1 [Compound 29],2 (Class 2 comprised high-affinity inhibitors producing an incomplete maximal inhibition (limited to 50–75%)),
